What was measured:
[1] = target: Delta-type opioid receptor (Mus musculus, UniProt P32300); assay: Evaluated for inhibitory activity against Opioid receptor delta 1 of mouse vas deferens (MVD).; format: tissue-based
Mu-type opioid receptor [2] = target: T1, Mu-type opioid receptor (Cavia porcellus, UniProt P97266); assay: Evaluated for inhibitory activity against Opioid receptor mu 1 of guinea pig ileum (GPI); format: tissue-based
Mu-type opioid receptor [3] = target: T1, Mu-type opioid receptor; assay: Binding affinities against Opioid receptor mu 1 of guinea pig brain membrane using [3H]DAGO as the radioligand using competition binding assays.
Summary of the method: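 μ-site competition binding on crude P2 membranes from male Hartley guinea pig brain (1 g original wet weight/20 mL, 50 mM Tris-HCl pH 7.6) with 5 nM [3H]DAGO and varied competitor, 60 min at 25 °C. GF/B filtration (1% polyethylenimine presoaked), six ice-cold buffer rinses, scintillation counting. Nonspecific binding with 10 μM levallorphan. Mean of five or six determinations ± SEM.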

Mus musculus [4] = assay: Evaluated for analgesic effect using mouse tail-pinch test after intravenous administration; 2.08-7.27; format: functional
Summary of the method: (§1)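 Mice, intravenous dosing, tail-pinch analgesia test. Four doses per compound, each dose tested on at least eight animals, giving ED50 in mg/kg.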

Mus musculus [5] = assay: Evaluated for analgesic effect using mouse tail-pinch test after intravenous administration; 1.27-3.29; format: functional; summary of the method: as §1
Mus musculus [6] = assay: Evaluated for analgesic effect using mouse tail-pinch test after intravenous administration; 1.97-5.67; format: functional; summary of the method: as §1
Mus musculus [7] = assay: Evaluated for analgesic effect using mouse tail-pinch test after intravenous administration; format: functional; summary of the method: as §1
Mus musculus [8] = assay: Evaluated for analgesic effect using mouse tail-pinch test after intravenous administration; 0.25-2.26; format: functional; summary of the method: as §1

Delta-type opioid receptor, sequence (P32300 whole entry): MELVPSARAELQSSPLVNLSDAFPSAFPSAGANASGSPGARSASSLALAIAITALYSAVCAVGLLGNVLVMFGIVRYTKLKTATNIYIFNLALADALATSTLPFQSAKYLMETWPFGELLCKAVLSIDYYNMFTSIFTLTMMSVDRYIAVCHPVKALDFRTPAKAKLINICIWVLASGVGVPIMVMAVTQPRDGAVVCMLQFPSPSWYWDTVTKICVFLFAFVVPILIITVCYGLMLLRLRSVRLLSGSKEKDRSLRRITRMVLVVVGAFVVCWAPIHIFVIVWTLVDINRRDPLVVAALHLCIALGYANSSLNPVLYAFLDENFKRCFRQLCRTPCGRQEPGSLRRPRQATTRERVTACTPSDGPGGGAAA
T1 sequence (P97266 whole entry): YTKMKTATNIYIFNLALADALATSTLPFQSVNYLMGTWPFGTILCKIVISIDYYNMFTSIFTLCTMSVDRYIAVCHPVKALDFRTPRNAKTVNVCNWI

SMILES | IC50 [1] [nM] | IC50 (Mu-type opioid receptor [2]) [nM] | further results
CN[C@@H](Cc1ccc(O)cc1)C(=O)NCC(=O)NCC(=O)N[C@@H](Cc1ccccc1)C(=O)N(C)[C@@H](CC(C)C)C(=O)N[C@@H](CCCNC(=N)N)C(=O)N[C@@H](CCCNC(=N)N)C(=O)N[C@H](CC(C)C)C(N)=O | 25.3 | 11.9 | –
CN[C@@H](Cc1ccc(O)cc1)C(=O)NCC(=O)N[C@H](C)C(=O)N[C@@H](Cc1ccccc1)C(=O)N[C@@H](CC(C)C)C(=O)N[C@@H](CCCN=C(N)N)C(=O)N[C@@H](CCCN=C(N)N)C(=O)N[C@@H](CC(C)C)C(N)=O | 210 | 12.7 | –
CN[C@@H](Cc1ccc(O)cc1)C(=O)NCC(=O)NCC(=O)N[C@H](Cc1ccccc1)C(=O)N[C@@H](CC(C)C)C(=O)N[C@@H](CCCNC(=N)N)C(=O)N[C@@H](CCCNC(=N)N)C(=O)N[C@@H](CC(C)C)C(N)=O | 5.2 | – | Ki (Mu-type opioid receptor [3]): 2.81 nM; ED50 (Mus musculus [4]): 3.89 mg/kg
CN[C@@H](Cc1ccc(O)cc1)C(=O)NCC(=O)NCC(=O)N[C@@H](Cc1ccccc1)C(=O)N[C@@H](CC(C)C)C(=O)N[C@@H](CCCNC(=N)N)C(=O)N(C)[C@@H](CCCNC(=N)N)C(=O)N[C@H](CC(C)C)C(N)=O | 4.8 | 0.5 | Ki (Mu-type opioid receptor [3]): 3.34 nM
CN[C@@H](Cc1ccc(O)cc1)C(=O)NCC(=O)NCC(=O)N[C@H](Cc1ccccc1)C(=O)N[C@@H](CC(C)C)C(=O)N[C@@H](CCCN=C(N)N)C(=O)N(C)[C@@H](CCCN=C(N)N)C(=O)N[C@@H](CC(C)C)C(N)=O | – | – | ED50 (Mus musculus [5]): 2.04 mg/kg
CCNC(=O)[C@@H](CC(C)C)NC(=O)[C@H](CCCNC(=N)N)NC(=O)[C@H](CCCNC(=N)N)NC(=O)[C@H](CC(C)C)NC(=O)[C@H](Cc1ccccc1)NC(=O)CNC(=O)CNC(=O)[C@H](Cc1ccc(O)cc1)NC | 4.6 | 0.7 | –
CCNC(=O)[C@H](CC(C)C)NC(=O)[C@H](CCCN=C(N)N)NC(=O)[C@H](CCCN=C(N)N)NC(=O)[C@H](CC(C)C)NC(=O)[C@@H](Cc1ccccc1)NC(=O)CNC(=O)CNC(=O)[C@H](Cc1ccc(O)cc1)NC | – | – | ED50 (Mus musculus [6]): 3.34 mg/kg
CN[C@@H](Cc1ccc(O)cc1)C(=O)NCC(=O)NCC(=O)N[C@H](Cc1ccccc1)C(=O)N[C@H](CC(C)C)C(=O)N[C@@H](CCCNC(=N)N)C(=O)N[C@@H](CCCNC(=N)N)C(=O)N[C@@H](CC(C)C)C(N)=O | > 1740 | 82 | ED50 (Mus musculus [7]): > 6 mg/kg
CN[C@@H](Cc1ccc(O)cc1)C(=O)NCC(=O)NCC(=O)N[C@@H](Cc1ccccc1)C(=O)N[C@H](C)C(=O)N[C@@H](CCCNC(=N)N)C(=O)N[C@@H](CCCNC(=N)N)C(=O)N[C@H](CC(C)C)C(N)=O | 9800 | 6000 | –
CN[C@@H](Cc1ccc(O)cc1)C(=O)NCC(=O)NCC(=O)N[C@H](Cc1ccccc1)C(=O)N[C@H](C)C(=O)N[C@@H](CCCN=C(N)N)C(=O)N[C@@H](CCCN=C(N)N)C(=O)N[C@@H](CC(C)C)C(N)=O | – | – | ED50 (Mus musculus [7]): > 20 mg/kg
CN[C@@H](Cc1ccc(O)cc1)C(=O)NCC(=O)NNC(=O)N[C@@H](Cc1ccccc1)C(=O)N[C@@H](CC(C)C)C(=O)N[C@@H](CCCNC(=N)N)C(=O)N[C@@H](CCCNC(=N)N)C(=O)N[C@H](CC(C)C)C(N)=O | 62.4 | 18.6 | –
CN[C@@H](Cc1ccc(O)cc1)C(=O)NCC(=O)NCC(=O)N[C@@H](Cc1ccccc1)C(=O)N[C@@H](CC(C)C)C(=O)N[C@@H](CCCN=C(N)N)C(=O)N[C@@H](CCCN=C(N)N)C(=O)N[C@@H](CC(C)C)C(N)=O | – | > 3000 | –
CN[C@@H](Cc1ccc(O)cc1)C(=O)NCC(=O)NCC(=O)N[C@@H](Cc1ccccc1)C(=O)N[C@@H](CC(C)C)C(=O)N[C@@H](CCCCN=C(N)N)C(=O)N[C@@H](CCCN=C(N)N)C(=O)N[C@H](CC(C)C)C(N)=O [listing 1 of 2 here] | 12 | 2.6 | –
CN[C@@H](Cc1ccc(O)cc1)C(=O)NCC(=O)NCC(=O)N[C@@H](Cc1ccccc1)C(=O)N[C@@H](CC(C)C)C(=O)N[C@@H](CCCCN=C(N)N)C(=O)N[C@@H](CCCN=C(N)N)C(=O)N[C@H](CC(C)C)C(N)=O [listing 2 of 2 here] | – | – | ED50 (Mus musculus [7]): > 8 mg/kg
CCNC(=O)[C@@H](CC(C)C)NC(=O)[C@H](CCCNC(=N)N)N(C)C(=O)[C@H](CCCNC(=N)N)NC(=O)[C@H](CC(C)C)NC(=O)[C@H](Cc1ccccc1)NC(=O)CNC(=O)CNC(=O)[C@H](Cc1ccc(O)cc1)NC | 7.4 | 0.3 | Ki (Mu-type opioid receptor [3]): 4.51 nM
CCNC(=O)[C@@H](CC(C)C)NC(=O)[C@H](CCCN=C(N)N)N(C)C(=O)[C@H](CCCN=C(N)N)NC(=O)[C@H](CC(C)C)NC(=O)[C@H](Cc1ccccc1)NC(=O)CNC(=O)CNC(=O)[C@H](Cc1ccc(O)cc1)NC | – | – | ED50 (Mus musculus [8]): 0.75 mg/kg

Reference: ChEMBL document CHEMBL1124934, “Synthesis and structure-activity relationships of dynorphin A-(1-8) amide analogues” (J Med Chem, 1990)
